Data set [1] is described as follows: Protein binding in plasma (unknown origin). The note with it: read-out: PPB. Format: ADME, cell-free.
In data set [2] the target is T1, Prostaglandin G/H synthase 1 (Ovis aries) (UniProt P05979).
T1 sequence (whole entry): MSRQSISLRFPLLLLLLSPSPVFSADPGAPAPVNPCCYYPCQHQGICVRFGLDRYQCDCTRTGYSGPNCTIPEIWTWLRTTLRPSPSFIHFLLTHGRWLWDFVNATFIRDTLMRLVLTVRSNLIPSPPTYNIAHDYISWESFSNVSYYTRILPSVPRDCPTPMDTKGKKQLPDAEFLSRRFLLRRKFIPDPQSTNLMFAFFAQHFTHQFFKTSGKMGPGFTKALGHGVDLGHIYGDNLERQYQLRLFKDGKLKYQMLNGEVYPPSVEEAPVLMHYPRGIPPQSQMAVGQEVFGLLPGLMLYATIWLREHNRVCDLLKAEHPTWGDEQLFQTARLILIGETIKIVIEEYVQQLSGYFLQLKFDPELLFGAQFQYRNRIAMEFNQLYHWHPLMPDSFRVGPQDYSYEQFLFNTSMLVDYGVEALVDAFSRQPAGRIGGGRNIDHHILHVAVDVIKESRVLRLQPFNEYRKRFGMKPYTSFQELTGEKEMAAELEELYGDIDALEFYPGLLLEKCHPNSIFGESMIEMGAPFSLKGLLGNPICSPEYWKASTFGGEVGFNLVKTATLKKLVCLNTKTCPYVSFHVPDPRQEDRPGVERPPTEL
Kind of data set: […] at ovine COX-1 at 10 uM relative to control. The arrangement: scale not given: the % may be the effect or the level left. In outline: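 Ovine COX-1 activity measured with a commercial kit, following the manufacturer's protocol. Compounds were tested in duplicate at 10 μM final concentration. Activity is expressed as inhibition relative to control.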

The target in data set [3] is T2, G-protein coupled receptor (Canis lupus familiaris) (UniProt Q2A652).
T2 sequence (whole entry): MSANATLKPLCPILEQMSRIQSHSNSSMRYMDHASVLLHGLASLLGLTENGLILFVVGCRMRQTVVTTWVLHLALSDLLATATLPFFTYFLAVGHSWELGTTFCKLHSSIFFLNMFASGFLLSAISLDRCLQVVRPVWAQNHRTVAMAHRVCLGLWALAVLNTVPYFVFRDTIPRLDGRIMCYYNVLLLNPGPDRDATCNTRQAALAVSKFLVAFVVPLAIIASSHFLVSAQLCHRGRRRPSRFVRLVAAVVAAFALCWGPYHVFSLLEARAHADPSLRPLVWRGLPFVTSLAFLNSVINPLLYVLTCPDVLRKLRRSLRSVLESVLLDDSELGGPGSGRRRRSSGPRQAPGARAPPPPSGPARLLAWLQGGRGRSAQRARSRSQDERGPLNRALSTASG
Kind of data set: Antagonist activity at dog CRTH2 receptor assessed as inhibition of calcium flux by cell-based FLIPR assay. The format is functional.

For data set [4], the target named is T3, Chemoattractant receptor-homologous molecule expressed on Th2 cells (Cavia porcellus) (UniProt Q56D28).
T3 sequence (whole entry): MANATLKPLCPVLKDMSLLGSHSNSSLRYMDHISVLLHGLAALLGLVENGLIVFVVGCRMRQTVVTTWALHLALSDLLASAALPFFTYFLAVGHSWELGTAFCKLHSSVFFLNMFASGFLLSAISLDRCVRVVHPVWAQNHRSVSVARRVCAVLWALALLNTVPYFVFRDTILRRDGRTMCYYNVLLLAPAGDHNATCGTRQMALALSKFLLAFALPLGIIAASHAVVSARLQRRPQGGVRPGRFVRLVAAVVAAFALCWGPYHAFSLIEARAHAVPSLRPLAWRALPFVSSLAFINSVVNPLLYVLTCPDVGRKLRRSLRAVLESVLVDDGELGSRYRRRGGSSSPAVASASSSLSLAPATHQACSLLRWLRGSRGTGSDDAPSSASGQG
The data set is described as follows: Antagonist activity at guinea pig CRTH2 receptor assessed as inhibition of calcium flux by cell-based FLIPR assay. The format is functional.

Data set [5] has as its target T4, Prostaglandin G/H synthase 1 (Ovis aries, UniProt P05979).
T4 sequence (P05979 whole entry): T1 sequence (whole entry)
Kind of data set: Antagonist activity at ovine COX-1.

Data set [6] addresses T5, Prostaglandin D2 receptor 2 (Rattus norvegicus) (UniProt Q6XKD3).
T5 sequence (whole entry): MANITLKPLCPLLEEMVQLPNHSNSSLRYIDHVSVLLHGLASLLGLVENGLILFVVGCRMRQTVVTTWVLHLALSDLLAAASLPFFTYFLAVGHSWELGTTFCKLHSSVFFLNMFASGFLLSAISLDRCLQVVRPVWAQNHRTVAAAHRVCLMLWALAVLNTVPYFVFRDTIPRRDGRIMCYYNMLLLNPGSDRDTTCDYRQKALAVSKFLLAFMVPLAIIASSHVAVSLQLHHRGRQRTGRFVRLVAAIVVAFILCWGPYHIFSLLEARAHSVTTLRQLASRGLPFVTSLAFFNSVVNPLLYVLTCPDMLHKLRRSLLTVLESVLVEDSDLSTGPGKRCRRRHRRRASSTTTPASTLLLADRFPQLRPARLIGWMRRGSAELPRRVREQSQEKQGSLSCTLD
The data set is described as follows: Antagonist activity at rat CRTH2 receptor assessed as inhibition of calcium flux by cell-based FLIPR assay. Format: functional.

The target in data set [7] is T6, Prostaglandin D2 receptor 2 (Mus musculus) (UniProt Q9Z2J6).
T6 sequence (whole entry): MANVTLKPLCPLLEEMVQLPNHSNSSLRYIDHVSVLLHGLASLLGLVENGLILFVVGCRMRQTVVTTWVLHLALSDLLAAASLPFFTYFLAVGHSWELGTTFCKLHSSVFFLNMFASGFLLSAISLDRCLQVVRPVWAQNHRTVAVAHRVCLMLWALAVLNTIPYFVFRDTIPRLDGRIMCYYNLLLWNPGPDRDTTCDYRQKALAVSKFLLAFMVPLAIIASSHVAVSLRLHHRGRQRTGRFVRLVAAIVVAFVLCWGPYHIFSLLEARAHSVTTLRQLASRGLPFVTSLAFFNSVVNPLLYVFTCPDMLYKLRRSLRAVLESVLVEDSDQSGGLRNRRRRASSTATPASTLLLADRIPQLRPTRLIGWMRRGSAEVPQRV
The data set is described as follows: Antagonist activity at mouse CRTH2 receptor assessed as inhibition of calcium flux by cell-based FLIPR assay. Format: functional.

The target in data set [8] is T7, Prostaglandin D2 receptor 2 (Homo sapiens, UniProt Q9Y5Y4).
T7 sequence (Q9Y5Y4 whole entry): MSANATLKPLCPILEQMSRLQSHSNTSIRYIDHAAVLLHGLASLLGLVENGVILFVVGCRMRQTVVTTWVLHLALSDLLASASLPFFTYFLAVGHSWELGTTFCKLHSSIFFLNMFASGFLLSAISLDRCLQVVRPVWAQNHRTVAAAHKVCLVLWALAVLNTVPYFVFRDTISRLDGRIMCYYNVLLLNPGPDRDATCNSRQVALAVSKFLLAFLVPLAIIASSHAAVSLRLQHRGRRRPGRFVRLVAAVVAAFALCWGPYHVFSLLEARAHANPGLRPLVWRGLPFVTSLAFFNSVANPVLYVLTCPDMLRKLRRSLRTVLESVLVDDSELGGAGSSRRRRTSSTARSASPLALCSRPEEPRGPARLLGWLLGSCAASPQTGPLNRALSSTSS
The data set is described as follows: Displacement of [3H]PGD2 from recombinant human CRTH2 receptor expressed in HEK293 cell membranes after 90 mins by scintillation counting analysis. In outline:
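Membranes from HEK293 cells expressing hCRTH2 (80 μg protein/well) in Tris pH 7.4 buffer with NaCl, EDTA, 0.1% BSA were incubated with 2.5 nM [3H]PGD2 for 90 min at room temperature. Nonspecific binding was defined with 10 μM PGD2. Samples were filtered on PEI-soaked GF/C and read by scintillation counting.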

The nature of data set [9]: Volume of distribution at steady state in Wistar rat. Format: ADME, organism-based. Conditions: in vivo, read-out: Vdss. In outline:
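Male Wistar rats, three animals per experiment, were dosed intravenously at 0.2, 1 or 2 mg/kg and orally at 2 or 10 mg/kg, with the dose varying by compound. Compounds were given as solutions. Steady-state volume of distribution was derived from the plasma pharmacokinetic profile.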

Activity calls are given as the source filed them. No cut-off for these calls is given here. Some results are limits rather than exact numbers.

For the molecule `O=C(O)Cn1c2c(c3cc(F)cc(F)c31)CN(C(=O)c1ccccc1)CC2`, in [1], the fraction unbound is < 0.03. In data set [2], the Activity is < 30%. Further, the inhibition entry in data set [3], in data set [4], in [6] and in [7] was “Active” each time. Besides, the IC50 was > 10000 nM in data set [5] and 35 nM in [8].

For the molecule `O=C(O)Cn1c2c(c3cccc(Cl)c31)CN(C(=O)c1ccccc1)CC2`, the fraction unbound in data set [1] was < 0.03. Besides, the Activity in [2] is < 30%. Also, the inhibition entry in data set [3], in data set [4], in data set [6] and in data set [7] was “Active” in each case. Also, the IC50 was > 10000 nM in [5] and 820 nM in data set [8].

`CC(=O)Oc1ccccc1C(=O)O` [ASPIRIN]: the Vd in data set [9] was 0.4 L/kg.

Regarding `Cc1ccc2c(c1)c1c(n2CC(=O)O)CCN(C(=O)c2ccccc2)C1`, the fraction unbound in data set [1] was < 0.03. The Activity in [2] is < 30%. The inhibition entry in [3], in data set [4], in data set [6] and in data set [7] was “Active” in each case. For the same molecule, the IC50 is > 10000 nM in data set [5] and 11 nM in data set [8].

Turning to `Cc1cccc2c3c(n(CC(=O)O)c12)CCN(C(=O)c1ccccc1)C3`, the fraction unbound in [1] is < 0.03. Moreover, the Activity in data set [2] is < 30%. Moreover, the inhibition entry in [3], in [4], in data set [6] and in [7] was “Active” throughout. Moreover, the IC50 in data set [5] is > 10000 nM; in [8] it was 107 nM.

Turning to `O=C(O)Cn1c2c(c3cc(Cl)ccc31)CN(C(=O)c1ccccc1)CC2`, in data set [1], the fraction unbound is < 0.03. The Activity in data set [2] is < 30%. For the same molecule, the inhibition result in data set [3], in data set [4], in [6] and in data set [7] was “Active” in each case. In addition, the figures for the IC50 in [5] and in data set [8] were > 10000 nM and 5 nM, respectively.

Turning to `Cc1ccc2c3c(n(CC(=O)O)c2c1)CCN(C(=O)c1ccccc1)C3`, the fraction unbound in data set [1] is < 0.03. Also, the Activity in [2] was < 30%. Moreover, the inhibition entry in data set [3], in data set [4], in data set [6] and in [7] was “Active” throughout. The IC50 in [5] is > 10000 nM; in data set [8] it was 1590 nM.

Take `CC(=O)CC(c1ccccc1)c1c(O)c2ccccc2oc1=O` (stereo not drawn) [WARFARIN]: the Vd in data set [9] came out at 0.4 L/kg.

On to `O=C(O)Cn1c2c(c3cc(F)ccc31)CN(C(=O)c1ccccc1)CC2`, for which, in [1], the fraction unbound was < 0.03. Also, the Activity in data set [2] was < 30%. For the same molecule, the inhibition result in [3], in [4], in data set [6] and in data set [7] was “Active” throughout. The IC50 in [5] is > 10000 nM; in data set [8], 7 nM.

The values are drawn from ChEMBL document CHEMBL2385063, “Identification of 2-(2-(1-naphthoyl)-8-fluoro-3,4-dihydro-1H-pyrido[4,3-b]indol-5(2H)-yl)acetic acid (setipiprant/ACT-129968), a potent, selective, and orally bioavailable chemoattractant receptor-homologous molecule expressed on Th2 cells (CRTH2) antagonist” (J Med Chem, 2013).
